This is a sample that favours compounds with a hit; in the whole collection about 6.4% have one here.
CHOP inh – blocks CHOP induction under ER stress; CHO-K1 CHOP-promoter luciferase, tunicamycin-induced, 15-18 h; AID 2732; actives 3.8% (n = 220,000); inhibition, % at 10 µM;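 active means compounds that reduced the stress-induced luciferase reporter signal by more than about 70% of percent inhibition, limit read from the data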;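 further: 0% = tunicamycin plus vehicle and 100% = wells without tunicamycin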
EBV gp42 inh – inhibitors of Epstein-Barr virus glycoprotein 42 | inhibition, % (tested at 21.74 µM) | Fluorescence polarization binding assay, mP read-out | AID 1085 | actives 0.42% (n = 220,000); in the data active means inhibition above about 50%
Target sequence (Q1HVG2 whole entry, looked up): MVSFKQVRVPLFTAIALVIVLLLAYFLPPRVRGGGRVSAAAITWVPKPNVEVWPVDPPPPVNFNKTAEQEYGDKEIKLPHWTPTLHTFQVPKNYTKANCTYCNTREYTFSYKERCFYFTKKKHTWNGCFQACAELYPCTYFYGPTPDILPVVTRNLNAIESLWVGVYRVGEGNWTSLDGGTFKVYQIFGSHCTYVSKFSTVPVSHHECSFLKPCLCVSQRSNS
WT yeast gro inh – growth inhibition of WT yeast, mitochondrial fusion screen. AID 1362. mitochondrial fusion phenotypic screen, WT strain. actives 2.1% (n = 190,000). inhibition, % at 10 µM; in the data active means inhibition above about 58%; tested in S. cerevisiae
MPTP block – permeability transition pore inhibition; isolated mouse mitochondria, Ca2+ swelling absorbance, 30 min; inhibition, % at 10 µM; actives 1.4% (n = 360,000);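 active means inhibition of 50% or more, scaled per plate between neutral and stimulator controls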;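 further: 0% = DMSO wells given calcium and 100% = 1 mM EGTA wells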
TbMetRS inhib – blocks T. brucei methionyl-tRNA synthetase activity. AID 624268. actives 0.4% (n = 360,000). purified T. brucei MetRS, ATP depletion, Kinase-Glo luminescence. inhibition, % at 11.9 µM;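 active means inhibition above a per-plate cutoff of the control wells' mean inhibition plus 3 SD, cut at about 5.5% in these data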;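 further: 0% = DMSO wells median and 100% = median of wells with control inhibitor compound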
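System: purified T. brucei MetRS enzyme / Detection: Kinase-Glo luciferase luminescence reporting remaining unconsumed ATP / Medium: HEPES buffer with MgCl2, KCl, DTT, spermine, BSA, pyrophosphatase / Replication: singlicate, one well per compound / Evaluation: percent inhibition relative to median high and low control wells / Schedule: 2 h aminoacylation at 25 °C after 15 min preincubation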
NR3A LBD binder – NR3A (human) ligand-binding domain modulation; NR3A LBD differential scanning fluorimetry, Tm shift; 0% = protein alone, 100% = glycine-bound protein; Tm shift relative to glycine control, % at 25 µM; actives 2.5% (n = 340,000); AID 1259313;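 active means melting temperature shift of at least 10% of the positive control shift, at one fixed dose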
* marks the source's active call; other numbers are inactive results.

`O=C(N/N=C/c1ccc(O)cc1O)c1ccc(CN2C(=O)c3cccc4cccc2c34)cc1` gave CHOP inh 60, EBV gp42 inh 11, WT yeast gro inh 2, MPTP block 0, TbMetRS inhib 0 and NR3A LBD binder 20*.
Screening CC(/C=C/c1ccccc1)=N\NC(=S)NC(C)C returned CHOP inh -18, EBV gp42 inh -13, WT yeast gro inh 71*, MPTP block 2, TbMetRS inhib -1 and NR3A LBD binder -2.
For Cc1ccc2c(c1)/C(=N/OC(=O)c1ccc(F)cc1)CCS2 the results were CHOP inh -3, EBV gp42 inh -9, WT yeast gro inh 19, MPTP block 0, TbMetRS inhib -1 and NR3A LBD binder 5.
For COc1ccccc1S(=O)(=O)N(C)C[C@H]1OCc2cnnn2CCCC(=O)N([C@@H](C)CO)C[C@H]1C the results were MPTP block -2 and TbMetRS inhib 0.
`COc1ccc(C2CC(c3ccccc3Br)=NN2c2ccc(S(N)(=O)=O)cc2)cc1` (configuration not stated) gave MPTP block 1, TbMetRS inhib 0 and NR3A LBD binder 14*.
C[C@@H](NC(=O)c1[nH]cnc1C(=O)Nc1ccc(Cl)cc1)c1ccccc1 was read as MPTP block 0, TbMetRS inhib 0 and NR3A LBD binder -1.
`N#Cc1c(NC(=O)c2cc([N+](=O)[O-])ccc2N2CCOCC2)sc2c1CCCC2` gave CHOP inh 8, EBV gp42 inh -4, WT yeast gro inh 9, MPTP block 5, TbMetRS inhib 0 and NR3A LBD binder -4.
`Cc1ccc2[nH]c(=O)c(CN(CCCN(C)C)C(=O)Nc3ccc(Cl)cc3)cc2c1` gave CHOP inh 1, EBV gp42 inh -22, WT yeast gro inh 9, MPTP block 0, TbMetRS inhib 1 and NR3A LBD binder 0.
`CCC(C)Sc1ccc(-c2nc3ccc(C)cn3c2NCc2ccccc2)cc1OC` (configuration not stated) gave MPTP block 13, TbMetRS inhib 0 and NR3A LBD binder -11.
COC(=O)c1sc(NC(=O)C2c3ccccc3Oc3ccccc32)c(C(=O)OC)c1C was read as CHOP inh 14, EBV gp42 inh -23, WT yeast gro inh -9, MPTP block 0, TbMetRS inhib 0 and NR3A LBD binder -2.
For COc1cccc2c1SCc1ccccc1C2CC(N)=O (configuration not stated) the results were MPTP block 0, TbMetRS inhib 0 and NR3A LBD binder -1.
`CCOC(=O)COc1ccccc1/C=N/O` gave CHOP inh 36, EBV gp42 inh -19, WT yeast gro inh -2, MPTP block 0, TbMetRS inhib 0 and NR3A LBD binder -3.
Screening CCOc1ccc2[nH]c3c(NCCN(C)C)ncnc3c2c1 returned MPTP block 0 and TbMetRS inhib 0.
For CN(CC(=O)Nc1ccc(F)cc1)C(=O)c1cn(-c2ccccc2)nc1-c1cccs1 the results were MPTP block 0, TbMetRS inhib 0 and NR3A LBD binder 24*.
CCN(CC)c1ccc(/C=N/OCC(=O)N2CCCc3ccccc32)cc1 was read as CHOP inh 33, EBV gp42 inh 10, WT yeast gro inh 50, MPTP block -3, TbMetRS inhib -1 and NR3A LBD binder -1.
Screening Cc1ccc(-c2nnc(-c3cccc(NC(=O)c4cccs4)c3)o2)cc1 returned CHOP inh 47, EBV gp42 inh -21, WT yeast gro inh 16, MPTP block 1, TbMetRS inhib 0 and NR3A LBD binder 20*.
Cc1nc(CS(=O)c2ccc(Cl)cc2)cc(NCc2ccc(Cl)cc2Cl)n1 (configuration not stated) was read as CHOP inh 54, EBV gp42 inh 2, WT yeast gro inh 59*, MPTP block -2, TbMetRS inhib 3 and NR3A LBD binder -3.
Screening COc1cccc(C(=O)Nc2cc(C)on2)c1OC returned CHOP inh -15, EBV gp42 inh -14, WT yeast gro inh -10, MPTP block -1, TbMetRS inhib 0 and NR3A LBD binder -3.
CC(/C=N/NC(=O)c1cc(-c2cccs2)[nH]n1)=C\c1ccccc1 was read as CHOP inh 91*, EBV gp42 inh -14, WT yeast gro inh 16, MPTP block 20, TbMetRS inhib 0 and NR3A LBD binder 11*.
C/C(=N/NS(=O)(=O)c1ccc(C)cc1)c1cccc(NC(=O)c2cccc(Cl)c2)c1 was read as CHOP inh 40, EBV gp42 inh -11, WT yeast gro inh 16, MPTP block 0, TbMetRS inhib -1 and NR3A LBD binder 14*.
For Cc1cc(-n2nc(C)cc2C)nc(NS(=O)(=O)c2ccccc2Cl)n1 the results were CHOP inh 3, EBV gp42 inh -8, WT yeast gro inh 10, MPTP block 1, TbMetRS inhib 0 and NR3A LBD binder -1.
COC(=O)/C(C#N)=C/c1c(N2CCN(c3ccccc3)CC2)nc2ccccn2c1=O was read as MPTP block -1, TbMetRS inhib 0 and NR3A LBD binder 4.
Screening COc1ccccc1/C=C\C=N\n1c(-c2ccc(Cl)cc2)n[nH]c1=S returned CHOP inh 89*, EBV gp42 inh -10, WT yeast gro inh 26, MPTP block 3, TbMetRS inhib 0 and NR3A LBD binder -6.
O=C(NCc1ccccc1)c1noc2c1CCCC2 was read as EBV gp42 inh 0, WT yeast gro inh -6, MPTP block 0, TbMetRS inhib 0 and NR3A LBD binder 2.
For COc1ccc(CC(=O)O/N=C(\N)c2ccc(OC)cc2)cc1 the results were CHOP inh -13, EBV gp42 inh -3, MPTP block 3, TbMetRS inhib 0 and NR3A LBD binder 0.
Screening CC(C)c1ccc(C(=O)NN2C(=O)C3CCCCC3C2=O)cc1 (configuration not stated) returned CHOP inh -38, EBV gp42 inh -2, WT yeast gro inh -17, MPTP block 1, TbMetRS inhib -1 and NR3A LBD binder 25*.
`O=C(c1ccc(Cl)c([N+](=O)[O-])c1)N(c1ccccn1)c1ccccn1` gave CHOP inh 9, EBV gp42 inh -2, WT yeast gro inh 5, MPTP block 0, TbMetRS inhib -1 and NR3A LBD binder 15*.
Screening CC(=O)Nc1cccc(NC(=O)Nc2ccc(C(C)=O)cc2)c1 returned CHOP inh -14, EBV gp42 inh 6, WT yeast gro inh 1, MPTP block 0, TbMetRS inhib 0 and NR3A LBD binder 13*.
For O=C(Nc1cccnc1)Nc1ccccc1Cl the results were CHOP inh 18, EBV gp42 inh -16, WT yeast gro inh 16, MPTP block 1, TbMetRS inhib 0 and NR3A LBD binder 2.

Screens as filed in PubChem BioAssay.
